Source: PubChem BioAssay (several laboratories)
KCNQ1 inh: human KCNQ1 channel inhibition. P51787. CHO-K1 KCNQ1, FluxOR thallium flux fluorescence; active compounds read high. B-score at 10 µM. 1.3% of 310,000 active. AID 2642;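 active = compounds whose thallium flux B-score, printed positive for inhibition, exceeds three library SD while starting fluorescence stays within three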;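 note: channel opened by potassium depolarization with thallium stimulus after 20 min compound exposure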
KCNK9 block: blocks the human KCNK9 two-pore domain potassium channel | 1.2% of 310,000 active | HEK293 KCNK9, FluxOR thallium flux fluorescence; active compounds read low | AID 488922 | Q9NPC2 | B-score at 10 µM;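 active = ratio B-score over 3 SD below the library mean, with starting fluorescence within 5 SD of its mean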;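 note: negative B-score means less thallium flux so channel inhibition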
KCNK3 block: human KCNK3 channel inhibition, primary screen. 0.84% of 340,000 active. CHO-KCNK3 thallium flux, FluxOR fluorescence; active compounds read low. B-score at 10 µM;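 active = B-score under library mean minus 4 SD, starting fluorescence ratio at most library mean plus 5 SD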;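 note: more negative B-score means stronger inhibition of thallium flux through KCNK3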
Cl transport mod: modulators of human KCC2 chloride dependent transport | 2.2% of 190,000 active | Q9H2X9 | KCC2 cells, thallium flux FluoZin-2 fluorescence | AID 1456 | B-score of Tl+ flux slope (higher = more flux/activation; lower = inhibition) at 10 µM;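 active = thallium flux slope and its plate-corrected score both differing from the plate sample mean at a set confidence after two filtering rounds, in either direction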;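 note: slope of fluorescence scaled to starting intensity during 10 to 20 s after thallium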
Target sequence (Q9H2X9 whole entry, looked up): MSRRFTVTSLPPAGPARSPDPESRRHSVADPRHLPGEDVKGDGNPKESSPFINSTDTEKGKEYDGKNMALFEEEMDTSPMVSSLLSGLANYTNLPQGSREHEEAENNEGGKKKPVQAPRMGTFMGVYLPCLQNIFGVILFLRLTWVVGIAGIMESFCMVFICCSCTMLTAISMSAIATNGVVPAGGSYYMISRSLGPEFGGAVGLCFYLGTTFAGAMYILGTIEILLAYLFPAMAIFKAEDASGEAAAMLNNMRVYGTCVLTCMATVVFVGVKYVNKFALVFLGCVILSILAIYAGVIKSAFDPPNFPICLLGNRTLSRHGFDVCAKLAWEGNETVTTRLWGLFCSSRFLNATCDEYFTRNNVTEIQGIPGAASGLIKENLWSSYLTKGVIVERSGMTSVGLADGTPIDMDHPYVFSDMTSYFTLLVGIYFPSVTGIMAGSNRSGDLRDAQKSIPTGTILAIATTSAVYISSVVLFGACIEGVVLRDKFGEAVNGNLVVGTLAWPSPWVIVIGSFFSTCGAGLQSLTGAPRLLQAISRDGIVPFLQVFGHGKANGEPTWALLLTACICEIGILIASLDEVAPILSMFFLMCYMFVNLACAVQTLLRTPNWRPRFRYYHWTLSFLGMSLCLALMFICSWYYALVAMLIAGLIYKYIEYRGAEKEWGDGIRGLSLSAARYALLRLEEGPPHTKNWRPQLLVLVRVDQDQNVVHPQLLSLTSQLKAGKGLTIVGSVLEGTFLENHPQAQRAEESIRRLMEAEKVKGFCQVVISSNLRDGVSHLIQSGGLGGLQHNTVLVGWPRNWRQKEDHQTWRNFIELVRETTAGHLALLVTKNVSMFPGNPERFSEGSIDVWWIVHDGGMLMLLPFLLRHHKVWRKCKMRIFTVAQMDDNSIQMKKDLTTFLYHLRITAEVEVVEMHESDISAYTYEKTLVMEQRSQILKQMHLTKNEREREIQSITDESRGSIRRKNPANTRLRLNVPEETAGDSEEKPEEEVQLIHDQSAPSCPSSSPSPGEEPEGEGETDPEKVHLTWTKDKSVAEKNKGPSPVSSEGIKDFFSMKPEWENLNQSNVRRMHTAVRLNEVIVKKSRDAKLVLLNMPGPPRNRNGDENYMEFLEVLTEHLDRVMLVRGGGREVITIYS
KCNQ1 act: human KCNQ1 channel potentiation or activation; 0.35% of 310,000 active; CHO-K1 KCNQ1, thallium flux FluxOR fluorescence; active compounds read high; B-score at 10 µM; AID 2648;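 active = fluorescence ratio B-score, a plate-corrected score, at least three library SD, with initial intensity B-score within 5 SD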
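Assay system: CHO-K1 cells stably expressing KCNQ1. Medium: assay buffer for compound exposure, DMSO matched across wells. Timing: 37 °C overnight plating, 90-min dark dye load, 20-min compound pretreatment. Signal: kinetic FluxOR fluorescence, 10 s baseline plus 110 s post-stimulus.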
hERG protect: hERG (human) protection from proarrhythmic block; Q12809; CHO-hERG, FluxOR thallium flux, dofetilide IC70 present; activation (rescue from dofetilide block), less the hit threshold, % at 10 µM; 0.51% of 310,000 active; AID 1511;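 active = activation above the mean of controls blocked by dofetilide plus 5 SD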;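 note: thallium influx through hERG after potassium depolarization seen as dye fluorescence rise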
KCNK9 inh conf: confirmation of human KCNK9 potassium channel inhibitors; shares compounds with KCNK9 block; HEK293 KCNK9 cells, FluxOR thallium flux fluorescence; inhibition, % at 10 µM; 43% of 4,900 active;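 active = thallium signal inhibited by more than 5 SD of the compound-free buffer control wells, on both duplicate plates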;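 note: 0% = assay buffer control wells without compound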
Kir2-1 spec: mouse Kir2.1 off-target activity of KCNK9 modulators; inhibition, % at 10 µM; shares compounds with KCNK9 block; AID 492993; Kir2.1 cells, FluxOR thallium flux fluorescence; 4% of 4,900 active;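 active = thallium signal drop more than 5 SD beyond the mean of the no-compound control wells, seen in both duplicate plates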;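 note: signal is fluorescence rise after thallium addition divided by baseline fluorescence; plate controls were assay buffer only for no effect and full block by chlorpromazine control for full effect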
KCNK9 uninduced: non-induced cell nonspecific activity of KCNK9 modulators. shares compounds with KCNK9 block. non-induced KCNK9-HEK293, FluxOR thallium flux. inhibition, % at 10 µM. 40% of 4,900 active;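 active = thallium signal drop beyond 5 SD of the untreated control mean, on both duplicate plates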;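 note: plate controls were buffer only IC0 wells for no effect and SID17386958 at its maximal inhibitory level for full effect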
Active calls of the source: *; i = inactive; x = no result given. A selection: hits, their analogues and other compounds. The true share with any hit is near 4.1%.

SMILES	KCNQ1 inh	KCNK9 block	KCNK3 block	Cl transport mod	KCNQ1 act	hERG protect	KCNK9 inh conf	Kir2-1 spec	KCNK9 uninduced
CC(C)c1ccc(C2C3=C(COC3=O)Nc3cc4c(cc32)OCO4)cc1 (centres undefined)	i	-9.4*	i	0.098	i	-17	i	i	i
CC1CCCN(C(=O)Cc2cn(Cc3cccc(Cl)c3)c3ccccc23)C1 (centres undefined)	i	-14*	i	-0.092	i	-5	72%*	46%*	37%*
CC1CCc2c(sc(NC(=O)c3ccc(Cn4cc([N+](=O)[O-])cn4)o3)c2C#N)C1 (centres undefined)	i	-16*	i	x	i	-10	46%*	i	30%*
COCCn1c(C)cc(C(=O)COC(=O)c2c(C)nn(Cc3ccccc3)c2C)c1C	i	i	i	x	i	-6	i	i	i
COc1c(C)cc(C(=O)C2CCCN(C(=O)c3cccc(F)c3)C2)cc1C (centres undefined)	i	i	i	-0.16	i	-7	i	i	i
COC(=O)[C@]1(CC(C)C)N[C@H](c2ccc(-c3cccc(Cl)c3)cc2)[C@@H]2C(=O)N(C)C(=O)[C@@H]21	i	-10*	i	x	i	-17	54%*	i	40%*
Cc1cc(C)c(C(=O)C(C)OC(=O)c2ccc(Cl)nc2)cc1C (centres undefined)	i	i	i	x	i	-9	i	i	i
Cc1ccc(/C=N/N2CCN(Cc3cccc4ccccc34)CC2)s1	i	i	i	x	i	-4	i	i	i
CCN1C(=O)CCN(C2CCCC2)c2nc(Nc3ccc(C(=O)NC4CCN(C)CC4)cc3OC)ncc21	x	x	i	x	x	x	x	x	x
COc1ccc(CCNC(=O)CCC(=O)N2CCOc3ccccc32)cc1OC	i	i	i	x	i	-8	x	x	x
CCOc1cc(/C=N/Nc2nc3ccccc3[nH]2)cc(Br)c1OCC(=O)N(C)C	i	-11*	i	-1.3	i	-3	58%*	i	i
CCOC(=O)c1c(Cc2cccc(Cl)c2)c[nH]c1C	6*	-10*	i	-0.76	i	-22	68%*	i	28%*
COC(=O)c1cc(NC(=O)Cn2c(=O)cnc3ccccc32)cc(C(=O)OC)c1	i	i	i	x	i	-6	x	x	x
O=S(=O)(c1ccccc1)N1N=C(c2ccccc2)CC1c1ccccc1 (centres undefined)	i	i	i	0.048	i	-12	x	x	x
CCCC[n+]1c(C)sc2cc(OC)ccc21	i	i	i	0.3	i	-11	x	x	x
Cn1cc([N+](=O)[O-])c(C(=O)N/N=C\c2c[nH]c3ccccc23)n1	i	i	i	-0.47	i	-3	x	x	x
Cc1nc(C)c(-c2ccc(SCc3ccc(Cl)cc3)nn2)s1	i	i	i	x	i	-9	i	i	i
CN(C(=O)c1cccc(NC(=O)Cc2ccc(NC(=O)C3CCN(C(=O)CCc4ccccc4)CC3)cc2)c1)C1CCCCC1	x	x	i	x	x	x	x	x	x
COc1cccc(N2CCN(C(=O)CCSCc3ccccc3F)CC2)c1	i	i	i	-0.99	i	-21	i	i	i
Oc1ccc(Br)cc1-c1nc2cnccn2c1NC1CCCCC1	i	-9.4*	i	-0.0078	i	-14	i	i	30%*
O=C(c1cccs1)c1no[n+]([O-])c1C(=O)c1cccs1	9*	-11*	i	-3.7	i	-33	44%*	36%*	52%*
CCCCNC(=O)c1cc2c(-c3ccc(Cl)cc3)nn(C)c2s1	i	i	i	x	i	-3	x	x	x
CC1CN(c2nc3ccccc3cc2-c2ccccc2)CC(C)O1 (centres undefined)	i	i	i	-0.71	i	-11	i	i	i
